# Measured values taken from PubChem BioAssay AID504490 (NMMLSC, 2011).
# About 1,100 (0.32%) of roughly 340,000 compounds were called active.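 Rule for the calls: active = inhibition above a set limit, near 3 SD of compounds lacking own fluorescence (cut at about 54% in these data); inactive = the rest.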 For the sample, actives were picked, then their nearest neighbours and some compounds at random.
# Test system: beta-arrestin 1 C-terminal peptide binding to AP2 beta2-adaptin appendage (human)
# Assay: blockers of arrestin peptide association with AP2 adaptin – biochemical, GPCR trafficking, flow cytometry, primary screen (AID 504490);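 note: plate controls were DMSO wells for no effect and 5 µM unlabelled arrestin peptide for full effect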
# Conditions: FITC-arrestin peptide / GST-AP2 beads, at 10 µM, hits give high values, AP2 beta2 appendage carries R879A mutation
# Outline: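 System: GST-tagged AP2 beta2-adaptin appendage (R879A) on 4 µm glutathione beads / Reagent: FITC-arrestin peptide, 50 nM / Detection: HyperCyt-sampled flow cytometry, FL1 channel, ex 488/em 535 nm / Timing: 12 min plus 1 h, RT / Buffer or medium: PBS plus Tween 20 (0.05%) and BSA (0.1%)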
row,Compound,inhibition
1,Cc1noc(C)c1CSc1nnc2ccc3ccccc3n12,-1.44% (inactive)
2,Cc1cccc(Oc2c([N+](=O)[O-])c(=O)n(C)c3ccccc23)c1,8.99% (inactive)
3,C[C@@H]1CC[C@@]2(OC1)O[C@H]1C[C@H]3[C@@H]4CC=C5C[C@@H](O)[C@H](O)C[C@]5(C)C4CC[C@]3(C)[C@H]1[C@@H]2C (some centres not stated),26.8% (inactive)
4,Cc1ccc(NS(=O)(=O)c2cn(C)c(=O)n(C)c2=O)c(C)c1,-3.22% (inactive)
5,COc1ccc(C2c3[nH]c4ccccc4c3C[C@H]3C(=O)N(CC(C)C)CC(=O)N23)c(OC)c1 (some centres not stated),-2.46% (inactive)
6,Cc1ccc(S(=O)(=O)N2CCCCC2)cc1NC(=O)c1cccnc1,65.4% (active)
7,S=c1ccc2ccccc2[nH]1,-7.56% (inactive)
8,Cc1ccc2[nH]cc(CCNC(=O)c3ccc([N+](=O)[O-])cc3)c2c1,5.19% (inactive)
9,COc1cc(C2/C(=C(\O)c3ccc4c(c3)CC(C)O4)C(=O)C(=O)N2c2nnc(C)s2)cc(OC)c1OC (configuration not stated),18.6% (inactive)
10,C/C(=N\Nc1ccc([N+](=O)[O-])cc1)c1ccc(-n2nncc2C(C)(C)C)cc1,93.7% (active)
11,CC(C)(Oc1ccc(Cl)cc1)C(=O)OCC(=O)NCCc1ccc(S(N)(=O)=O)cc1,19% (inactive)
12,O=C(Cc1cccs1)Nc1nnc(SCc2ccc(F)cc2)s1,0.35% (inactive)
13,CCC1(CC)NC(=O)N(CC(=O)OCC(=O)NC(=O)c2ccccc2)C1=O,5.01% (inactive)
14,CCc1nnc(NC(=O)CCC(=O)N2CCN(c3cc(C)ccc3C)CC2)s1,27.2% (inactive)
15,CC(C)C1C2=C(CC(C)(C)CC2=O)ON1c1ccccc1 (configuration not stated),14.7% (inactive)
16,Cn1c(=O)c2sccc2n(Cc2ccc(Br)cc2)c1=O,-7.24% (inactive)
17,CCOc1ccc(C(=O)NC2CCN(S(=O)(=O)CC)CC2)cc1,2.75% (inactive)
18,CN1CCN(c2ccc(NC(=O)c3cc(Cl)c4c(c3)OCCO4)cc2)CC1,30.2% (inactive)
19,CC(NC(=O)COC(=O)c1cc(=O)[nH]c2ccccc12)c1ccccc1 (configuration not stated),11.9% (inactive)
20,CCC1(C(=O)c2ccccc2)C(c2cccc([N+](=O)[O-])c2)C1(C(=O)OC)C(=O)OC (configuration not stated),-3.23% (inactive)
21,CCCCNC(=O)C1CCC(=O)N1CCc1ccccc1 (configuration not stated),-2.64% (inactive)
22,Cc1ccc(NC(=S)Nc2ccc(F)cc2)cc1,2.86% (inactive)
23,COc1ccc(NC(=O)c2sc(N3CCOCC3)nc2-c2ccccc2)c(OC)c1,18.7% (inactive)

row,Compound,inhibition
1,O=CN1CCN(C(=O)c2ccc3c(c2)OCO3)CC1,-7.77% (inactive)
2,Cc1ccc(C)c(Cn2cnc3c(oc4ccccc43)c2=O)c1,29.7% (inactive)
3,CC(C)(C)c1ccc(C(=O)NCCn2c(N)c(C#N)c3nc4ccccc4nc32)cc1,94.7% (active)
4,Cn1ccsc1=NC(=O)c1cc(S(=O)(=O)N2CCOCC2)ccc1Cl,-5.18% (inactive)
5,COc1ccc(CN2CCN(C(=O)CCC(=O)Nc3nnc(C(C)C)s3)CC2)cc1F,17.3% (inactive)
6,Cc1ccc(C(=O)CN2C(=O)NC3(CCOc4ccccc43)C2=O)s1 (configuration not stated),-5.1% (inactive)
7,CC1CCN(C(=O)COC(=O)c2cc(=O)[nH]c3ccccc23)CC1,-3.58% (inactive)
8,CN(C)c1ccc(Nc2c3c4c(cccc4n(C)c2=O)C(=O)c2ccccc2-3)cc1,63.5% (active)
9,Cc1cc(/C=C2/SC(=O)N(CC(=O)N3CCCC3)C2=O)c(C)n1C,-9.22% (inactive)
10,CCOc1ccccc1-c1cc(C(=O)N/N=C(\C)c2cccnc2)c2ccccc2n1,-0.49% (inactive)
11,Cc1cc(C(=O)OCC(=O)c2c(N)n(C)c(=O)n(C)c2=O)c(C)o1,104% (active)
12,Cc1cccn2c(=O)c(/C=C(\C#N)C(N)=O)c(N3CCCCCC3)nc12,-21.3% (inactive)
13,O=C(CSc1nnc(-c2ccncc2)n1C1CCCCC1)Nc1ccccc1,0.57% (inactive)
14,CCCn1c(O)c(CN2CCCC(C)C2)c(C)c(C#N)c1=O (configuration not stated),11.7% (inactive)
15,O=C(NCc1ccco1)c1ccc(CS(=O)(=O)Cc2ccc(F)cc2)o1,97% (active)
16,O=C(Nc1nc(-c2ccco2)c(-c2ccco2)s1)c1ccco1,8.21% (inactive)
17,CCC(C)NC(=O)c1nn(C)c(=O)c2ccccc12 (configuration not stated),-22% (inactive)
18,CN1C(=O)/C(=C/c2ccco2)SC1=Nc1cccc(C(=O)O)c1,62.3% (active)
19,COc1cc2c(cc1OC)CN(C(=O)c1cc(=O)c3ccccc3o1)CC2,82.5% (active)
20,C=C1c2cccc(OC)c2O[C@H](C(=O)OCC)[C@@H]1CCCCCC,-3.22% (inactive)
21,CC1CN(CC(=O)NC(C)c2ccccc2)CC(C)O1 (configuration not stated),0.77% (inactive)
22,CCCc1ccc(-c2csc(NC(=O)Cc3cccs3)n2)cc1,86.3% (active)
23,COCCNC(=O)Nc1ccc2nc(-c3ccco3)c(-c3ccco3)nc2c1,68% (active)

row,Compound,inhibition
1,Cc1c(C2=CCN(S(=O)(=O)c3ccc(Cl)cc3)CC2)c2ccccc2n1C,6.61% (inactive)
2,O=C(CC12CC3CC(CC(C3)C1)C2)NCc1ccco1,5.06% (inactive)
3,Cc1cccc(C(=O)OC(C)CN2CCCC2)c1 (configuration not stated),14.8% (inactive)
4,Cc1ccccc1Cn1c2ccccc2c2cnn(CC(=O)NCc3ccco3)c(=O)c21,-0.8% (inactive)
5,Cn1cnnc1Sc1ccc(CN2CCN(C3CCCC3)C(CCO)C2)o1 (configuration not stated),-10.1% (inactive)
6,O=c1[nH]c2ccccc2n2c(-c3ccccc3)nnc12,55.3% (active)
7,Cc1cc(NC(=O)CCS(=O)(=O)c2ccc(F)cc2)no1,-7.97% (inactive)
8,CN(C)c1ccc(C2N(C)C(=O)c3ccccc3N2C)cc1 (configuration not stated),-7.07% (inactive)
9,Cc1ccc(CN2C(=O)CCC2C(=O)NCCCN2CCCCC2C)cc1 (configuration not stated),102% (active)
10,Cc1ccc(OCCCCc2c(C)n[nH]c2C)cc1,65.1% (active)
11,O=c1[nH]n2c(-c3ccccc3)nc(O)c2c2ccccc12,-0.17% (inactive)
12,CC(C)Cn1c(N)c(C(=O)COC(=O)CN2C(=O)C3CC=CCC3C2=O)c(=O)n(C)c1=O (configuration not stated),1.01% (inactive)
13,C=CC(=O)Nc1ccc(Nc2ccnc(Nc3ccc(N4CCN(C)CC4)cc3)n2)cc1,55.9% (active)
14,Cc1ccc(N(Cc2ccc(C(=O)Nc3ccccc3C(=O)NCc3ccco3)cc2)S(C)(=O)=O)cc1C,-0.75% (inactive)
15,CCC(CC)c1nnc(NC(=O)c2nn(C)c(=O)c3ccccc23)s1,-0.4% (inactive)
16,CC(NC(=O)c1cc2cc(Cl)ccc2oc1=N)c1ccccc1 (configuration not stated),56% (active)
17,CC(C)[C@H](NC(=O)N1CCn2c1nc1ccccc12)C(=O)NC1CC1,35.9% (inactive)
18,O=C(NCCc1ccc(Cl)cc1)C1CC(=O)N(C2CCCCC2)C1 (configuration not stated),6.36% (inactive)
19,Brc1ccccc1C1Nc2cccc3cccc(c23)N1,56% (active)
20,O=S(=O)(/N=C(/Nc1ccccn1)c1ccccc1)c1ccc(Cl)cc1,2.67% (inactive)
21,CCC(C)NC(=O)C1CCC(=O)N1Cc1ccc(C)cc1 (configuration not stated),3.49% (inactive)
22,Cc1ccc(Nc2ccc(C(N)=O)cc2[N+](=O)[O-])cc1,54.7% (active)
23,CCOc1ccc(/C=N/OCC(=O)NCc2cccs2)cc1,-13.4% (inactive)

row,Compound,inhibition
1,CC(C)C[C@H](NC(=O)N1CCn2c1nc1ccccc12)C(=O)NC1CC1,60.8% (active)
2,O=C(O)c1ccccc1NC(=S)NC(NC(=O)c1ccccc1[N+](=O)[O-])C(Cl)(Cl)Cl (configuration not stated),0.7% (inactive)
3,OCCN1CCOCCOCCN(CCO)CCN(CCO)CC1,-4.2% (inactive)
4,COc1ccccc1NC(=O)c1c(Br)cnn1C,6.15% (inactive)
5,COc1cc2c(cc1OC)C(c1ccccc1Br)NC(=O)C2 (configuration not stated),-7.73% (inactive)
6,O=C(CNC(=O)c1ccc(Br)o1)Nc1ccccc1,7.78% (inactive)
7,O=C(NCc1ccco1)c1cc2sccc2n1Cc1ccc(F)cc1,1.12% (inactive)
8,CC(C)(C)c1cnnn1-c1ccc([N+](=O)[O-])cc1,-1.38% (inactive)
9,CCOC(=O)c1sc(NC(=O)CSc2nc(O)c(Cc3ccccc3)c(=O)[nH]2)nc1C,45.5% (inactive)
10,CC(=O)N1C(=O)/C(=C2\SC(=S)N(NC(=O)c3ccc(O)cc3)C2=O)c2ccccc21,7.23% (inactive)
11,CC(=O)OC1CCC2C3CCC4=C(CC(F)C(=O)C4)C3CCC12C (configuration not stated),-26.5% (inactive)
12,COc1ccc(C2NC(=O)c3ccccc3N2)cc1 (configuration not stated),26.1% (inactive)
13,Brc1cc(/C=N/n2cnnc2)oc1Br,1.91% (inactive)
14,Cc1ccc(N2C(=O)C(NC(=O)c3c(F)cccc3F)(C(F)(F)F)C3=C2CC(C)(C)CC3=O)cc1 (configuration not stated),11.2% (inactive)
15,COc1ccc(-c2nnc(-c3ccc4ccccc4c3)o2)cc1,5.64% (inactive)
16,Cc1ccc(N=C2NC(=O)/C(=C/C=C/c3ccco3)S2)cc1C,42.9% (inactive)
17,COc1ccc(Cc2nnc(NC(=O)Cc3cccs3)s2)cc1,5.51% (inactive)
18,CCOC(=O)N1CCN(C(=O)CNC(=O)Cc2ccc(Cl)cc2)CC1,87.5% (active)
19,O=C(CN1C(=O)NC2(CCCCCC2)C1=O)NCc1ccc(F)cc1,13.2% (inactive)
20,COc1cc(Cl)ccc1OCc1cc(C(=O)N(C)CCc2c(C)n[nH]c2C)no1,-14.3% (inactive)
21,COC(=O)c1ccc(CSc2nc3ccccc3c(=O)n2-c2cccc(OC)c2)o1,5.8% (inactive)
22,Cc1ccccc1NC(=O)CCNS(=O)(=O)c1ccc2[nH]c(=O)oc2c1,-8.2% (inactive)
23,COc1cccc(C(=O)n2ccc(-c3cccs3)n2)c1,4.99% (inactive)
